Measurements taken from ChEMBL document CHEMBL2010640, “Perturbing pro-survival proteins using quinoxaline derivatives: a structure-activity relationship study” (Bioorg Med Chem, 2012).
Active and inactive are the calls of the source. The calls are words filed in the database; no cut-off is given here.

Tests used:
[1] = system: HeLa; experiment: Induction of apoptosis in human HeLa cells overexpressing Bad3SA at 10 uM after 12 hrs by Hoechst staining; assay type: functional, cell-based
Method in brief: (§1)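 Doxycycline-inducible HeLa lines (Dox-GFP, Dox-Noxa, Dox-Bad3SA) induced with doxycycline (1 μg/mL) for 3 h, then treated for a further 12 h; ABT-737 tested at 1 μM, other compound at 10 μM, DMSO vehicle. Cells fixed and Hoechst-stained; condensed nuclei counted to give percent cell death.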

[2] = system: HeLa; experiment: Induction of apoptosis in human HeLa cells assessed as caspase activation at 1 to 10 uM by Hoechst staining; assay type: functional, cell-based
Method in brief: (§2)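 HeLa cells, 2000 cells/well, treated 6 h (ABT-737 1 μM; other compounds 10 μM, alone or combined); Caspase-Glo 3/7 reagent added, luminescence read after 1 h, RLU normalized to alamarBlue fluorescence. Separately, cell death across doses of the combination scored by Hoechst staining.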

[3] = system: HeLa; experiment: Induction of apoptosis in human HeLa cells assessed as decrease in XIAP expression at 10 uM by Western blot analysis; assay type: functional, cell-based
Method in brief: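 HeLa cells treated 24 h, media and trypsinized cells pooled, lysed in RIPA buffer (pH 8.0); SDS-PAGE and Western blot for XIAP, α-tubulin as loading control.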

[4] = target: Induced myeloid leukemia cell differentiation protein Mcl-1 (Homo sapiens) (UniProt Q07820); experiment: Induction of Mcl-1-mediated apoptosis in doxycyclin-stimulated human HeLa cells expressing GFP at 10 uM after 12 hrs by Hoechst staining; assay type: cell-based; method in brief: as §1
Chain of Induced myeloid leukemia cell differentiation protein Mcl-1 (Homo sapiens) (Q07820 whole entry): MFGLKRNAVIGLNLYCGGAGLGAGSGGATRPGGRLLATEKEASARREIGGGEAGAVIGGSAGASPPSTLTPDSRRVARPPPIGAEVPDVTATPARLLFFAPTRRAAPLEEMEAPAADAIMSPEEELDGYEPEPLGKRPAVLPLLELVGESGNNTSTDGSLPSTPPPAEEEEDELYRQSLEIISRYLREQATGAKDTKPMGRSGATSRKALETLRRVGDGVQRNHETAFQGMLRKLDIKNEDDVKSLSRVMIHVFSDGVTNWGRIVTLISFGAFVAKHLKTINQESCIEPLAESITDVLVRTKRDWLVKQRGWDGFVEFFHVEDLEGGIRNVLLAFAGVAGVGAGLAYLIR

[5] = target: Bcl-2-like protein 1 (Homo sapiens) (UniProt Q07817); experiment: Induction of Bcl-xL-mediated apoptosis in doxycyclin-stimulated human HeLa cells overexpressing Noxa at 10 uM after 12 hrs by Hoechst staining; assay type: cell-based; method in brief: as §1
Chain of Bcl-2-like protein 1 (Homo sapiens) (Q07817 whole entry): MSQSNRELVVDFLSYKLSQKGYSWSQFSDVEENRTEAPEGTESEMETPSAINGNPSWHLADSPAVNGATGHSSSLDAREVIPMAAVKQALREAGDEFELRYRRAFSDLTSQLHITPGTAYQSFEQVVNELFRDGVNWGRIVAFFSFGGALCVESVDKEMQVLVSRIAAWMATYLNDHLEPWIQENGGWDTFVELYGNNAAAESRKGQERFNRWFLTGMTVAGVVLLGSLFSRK

[6] = target: Induced myeloid leukemia cell differentiation protein Mcl-1 (Homo sapiens) (UniProt Q07820); experiment: Induction of Mcl-1-mediated apoptosis in doxycyclin-stimulated human HeLa cells overexpressing Bad3SA at 10 uM after 12 hrs by Hoechst staining; assay type: cell-based; method in brief: as §1
[7] = system: HeLa; experiment: Induction of apoptosis in human HeLa cells expressing Bcl-xL assessed as decrease in Mcl-1 level at 1 to 10 uM by Western blot analysis; assay type: functional, cell-based; conditions: TDE = time-dependent effect
Method in brief: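 HeLa cells exposed to 1, 5 or 10 μM for 12 h (dose response), and Bcl-xL-overexpressing HeLa cells exposed to 10 μM for 3, 6 or 12 h (time course); lysates resolved by SDS-PAGE and blotted for Mcl-1, Bcl-xL and Bcl-2, actin as loading control, DMSO vehicle.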

[8] = system: HeLa; experiment: Induction of apoptosis in human HeLa cells assessed as decrease in Mcl-1 level after 12 hrs by Western blot analysis
[9] = target: Induced myeloid leukemia cell differentiation protein Mcl-1 (Homo sapiens) (UniProt Q07820); experiment: Inhibition of Mcl-1 in doxycyclin-stimulated human HeLa cells overexpressing Bad3SA assessed as increase in caspase3/7 activity at 50 uM after 6 hrs by luminescence analysis; assay type: cell-based
Method in brief: (§3)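 Dox-Bad3SA HeLa cells (Bad3SA expressed under doxycycline control) exposed to compound for 6 h, with doxycycline or without it. Caspase 3/7 activity read as Caspase-Glo luminescence 1 h after adding reagent. Raw luminescence was normalized to alamarBlue fluorescence to correct for cell number.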

[10] = target: Induced myeloid leukemia cell differentiation protein Mcl-1 (Homo sapiens) (UniProt Q07820); experiment: Inhibition of Mcl-1 in human HeLa cells overexpressing Bad3SA assessed as increase in caspase3/7 activity at 50 uM after 6 hrs by luminescence analysis; assay type: cell-based; method in brief: as §3
[11] = system: HeLa; experiment: Induction of apoptosis in human HeLa cells assessed as caspase activation at 1 uM by Hoechst staining; assay type: functional, cell-based; method in brief: as §2

SMILES: O=C(Nc1ccc(Br)cc1)Nc1ccc2nc(-c3cccs3)c(-c3cccs3)nc2c1
- Activity [1]: inactive

SMILES: Cc1nc2ccc(NC(=O)Nc3ccc(Br)cc3)cc2nc1C
- Activity [2]: inactive
- Activity [1]: inactive

SMILES: O=C(Nc1ccccc1)Nc1ccc2nccnc2c1
- Activity [1]: inactive

SMILES: O=C(Nc1ccc(Br)cc1)Nc1ccc2nc(-c3ccco3)c(-c3ccco3)nc2c1
- Activity [3]: Active
- Activity [2]: inactive
- Activity [1]: Active
- Activity [4]: inactive
- Activity [5]: inactive
- Activity [6]: Active
- Activity [7]: tde
- Activity [8]: Dose-dependent effect

SMILES: O=C(Nc1cccc(Br)c1)Nc1ccc2nc(-c3ccco3)c(-c3ccco3)nc2c1
- Activity [1]: Active

SMILES: CC[C@@]1(O)C(=O)OCc2c1cc1n(c2=O)Cc2cc3ccccc3nc2-1
- inhibition [9]: Active
- inhibition [10]: inactive

SMILES: O=C(Nc1ccc(Br)cc1)Nc1ccc2nc(-c3ccccc3)c(-c3ccccc3)nc2c1
- Activity [1]: Active

SMILES: O=C(Nc1ccc(Br)cc1)Nc1ccc2nc(-c3ccccn3)c(-c3ccccn3)nc2c1
- Activity [1]: inactive

SMILES: O=C(Nc1ccc2nc(-c3ccco3)c(-c3ccco3)nc2c1)Nc1ccccc1Br
- Activity [1]: inactive

SMILES: CN(C)CC[C@H](CSc1ccccc1)Nc1ccc(S(=O)(=O)NC(=O)c2ccc(N3CCN(Cc4ccccc4-c4ccc(Cl)cc4)CC3)cc2)cc1[N+](=O)[O-]
- Activity [11]: inactive
